Vif imaging: inhibitors of HIV Vif | HEK293T cells, Vif self-association by quenched fluorescence, imaging, 24 h | inhibition, % at 7.49 µM | 340,000 tested, 0.35% active; in the data active means inhibition above about 50%, passing the limit was not always enough; inconclusive means no clear call, values can overlap the other calls; inactive means below about 31%
NR2E3 ag-1: human photoreceptor-specific nuclear receptor agonism | CHO-S Gal4-NCOR/VP16-NR2E3 two-hybrid, luciferase | inhibition of corepressor binding, % at 3.98 µM | 360,000 tested, 0.35% active | AID 602229;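 active means inhibition above the mean of all tested compounds plus 3 SD, cut at about 70% in these data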;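 further: 0% = DMSO with NR2E3 transfected cells and 100% = cells lacking NR2E3 construct; higher means lower luciferase signal from less NR2E3 corepressor binding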
NR2E3 ag-2: activates human photoreceptor nuclear receptor NR2E3 | AID 2300 | GST-NR2E3/biotin-RetCOR TR-FRET, 1536-well | Q9Y5X4 | 320,000 tested, 0.12% active | inhibition of corepressor binding, % at 4.78 µM;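 active means percent inhibition above the cutoff of mean plus 3 SD of all tested compounds, set per screening campaign, cut at about 20% in these data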;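 further: 0% = DMSO wells and 100% = biotin wells as full block of FRET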
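Test system – NR2E3–RetCOR corepressor complex · Quantity – NR2E3 fusion 1.35 nM · Buffer or medium – Tris pH 7.5 · Incubation – Compound–protein incubation for 5 h at 4 °C · Technique – TR-FRET, Eu(K)-anti-GST donor, streptavidin-D2 acceptor, ex 340, em 617/671 nm · Evaluation – percent inhibition of 671/617 nm emission ratio versus biotin and DMSO controls · Plate – 1536-well format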
DAGLB inhibitor: diacylglycerol lipase beta (human) inhibition; HEK293T DAGLB membrane lysate, EnzChek fluorogenic substrate; inhibition, % at 5.17 µM; 340,000 tested, 0.059% active; AID 504411; in the data active means inhibition above about 34%;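 further: 0% = enzyme with vehicle and 100% = wells lacking enzyme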
Target sequence (Q8NCG7 whole entry, looked up): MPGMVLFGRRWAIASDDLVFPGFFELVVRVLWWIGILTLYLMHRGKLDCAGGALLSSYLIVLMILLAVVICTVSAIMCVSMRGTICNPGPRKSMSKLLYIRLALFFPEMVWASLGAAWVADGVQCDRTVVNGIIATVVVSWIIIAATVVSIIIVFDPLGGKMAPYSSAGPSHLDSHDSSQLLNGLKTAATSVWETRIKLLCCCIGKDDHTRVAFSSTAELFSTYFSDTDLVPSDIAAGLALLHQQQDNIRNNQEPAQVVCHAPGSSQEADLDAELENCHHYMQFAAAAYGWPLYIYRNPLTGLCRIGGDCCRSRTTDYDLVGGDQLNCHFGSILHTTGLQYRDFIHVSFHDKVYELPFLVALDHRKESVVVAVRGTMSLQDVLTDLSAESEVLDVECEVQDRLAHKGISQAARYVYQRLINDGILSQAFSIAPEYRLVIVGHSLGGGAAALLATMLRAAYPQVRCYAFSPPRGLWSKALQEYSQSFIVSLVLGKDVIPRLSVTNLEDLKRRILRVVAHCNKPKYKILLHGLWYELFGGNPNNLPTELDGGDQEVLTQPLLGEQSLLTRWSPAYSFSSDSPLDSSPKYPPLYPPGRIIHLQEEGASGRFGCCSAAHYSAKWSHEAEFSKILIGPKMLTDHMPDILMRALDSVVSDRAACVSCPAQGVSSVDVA
MT1-MMP act inh: inhibitors of human MT1-MMP activation; GFP/RFP ratio change, % at 20 µM; 360,000 tested, 0.061% active; HT1080 RFP-PRO-GFP cells, GFP/RFP ratio fluorescence, overnight; percent of plate control window, DMSO zero; AID 651647; P50281;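 active means GFP/RFP ratio change of at least 30% with cell ATP level not reduced by more than half and red fluorescence within 50% of control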
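Assay system – RFP-PRO-GFP reporter HT1080 cells · Compound dosing – single dose of 20 µM compound, 1% DMSO final · Incubation – overnight compound exposure at 37 °C · Measure – GFP/RFP fluorescence ratio · Benchmarks – DMSO wells and RFP-L50D-GFP cells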
core dimer inh: HCV core protein dimerization inhibition | 300,000 tested, 0.33% active | inhibition, % at 5 µM | AID 1899 | TR-FRET GST/Flag-core106 dimerization, 1536-well;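 active means inhibition above the mean of all tested compounds plus 3 SD, set per screening campaign, cut at about 45% in these data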
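Assay system: tagged HCV core106 pair (GST and Flag); medium: KF-containing HEPES buffer, pH 7.45, DTT, CHAPS, BSA; also added: Eu donor and XL665 acceptor anti-tag antibodies; dosing: 5 µM single dose; timing: compound-protein-antibody incubation 4 h at 22.5 °C; signal: TR-FRET 671 and 617 nm emission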
* hit, by the source's call; i = inactive; ? = inconclusive; nt = not tested or not shown. Only some compounds are listed: those with a hit (about 1.1% of all), similar ones and a draw of the others.

SMILES	Vif imaging	NR2E3 ag-1	NR2E3 ag-2	DAGLB inhibitor	MT1-MMP act inh	core dimer inh
O=C(CSc1nc(=O)n2ccccc2n1)N1N=C(c2cccs2)CC1c1ccc(F)cc1 (stereo unspecified)	10	-9	1	1	-11	9
CCCOc1ccc(Cc2nn3c(=O)/c(=C/c4ccco4)sc3nc2=O)cc1	-5	-8	2	11	4	3
COc1ccc(C(=O)Nc2c(Cl)cc(Cl)cc2C(=O)N2CCOCC2)cc1	65*	7	5	0	2	-3
Cc1ccc(C)c(S(=O)(=O)N2CC(=O)N(CCc3ccccc3)C(=O)C2)c1	3	-24	1	-6	3	0
CC(=O)Oc1cccc(N2C(=O)c3cccc4c([N+](=O)[O-])ccc(c34)C2=O)c1	118*	-17	-1	-7	-108	-30
COc1cccc(C(=O)NCCN2CCC(n3c(=O)[nH]c4ccccc43)CC2)c1	nt	-34	nt	nt	7	nt
COC(=O)c1ccc(OCC2c3cc(OC)c(OC)cc3CCN2C(C)=O)cc1 (stereo unspecified)	-11	-26	-4	0	0	2
CCN(CC)C(=O)CSc1ncnc2c(-c3cccs3)nsc12	nt	-80	-2	-8	-22	47*
CN(C)c1ccc(C(O)Cc2nc3ccccc3n2C)cc1 (stereo unspecified)	120*	-13	-1	0	-10	2
CCOC(=O)c1ccccc1NC(=O)Cc1c(C(=O)O)n(C)c2ccccc12	-7	-13	3	7	1	i
O=C(COC(=O)c1ccc(Cl)c(S(=O)(=O)NCc2ccccc2)c1)NC1CC1	77*	-1	-2	1	2	nt
CCOC(=O)C1CCCN(C(=O)c2cc(S(=O)(=O)N(C)C)ccc2N2CCCC2)C1 (stereo unspecified)	56*	-1	1	1	9	-1
COc1ccc(CNC(=O)CN2C(=O)NC(c3ccccc3)(c3ccccc3)C2=O)cc1	110*	9	nt	-2	-6	nt
Cc1ccc(CNC(=O)c2cc3c(s2)CS(=O)(=O)C3)cc1	-4	-16	1	2	0	7
COc1ccc2c(c1)oc(=O)c1ccccc12	4	-32	0	-6	5	0
COC(=O)c1cc(C)ccc1/C=C1/Cc2c(C)cc(C)cc2C1=O	-12	7	nt	-6	-5	nt
CCOC(=O)C[C@@H](C#N)NC(=O)[C@@H]1CCCN1C(=O)[C@@H](NC(=O)c1ccc(N)c(Cl)c1)C(C)(C)C	76*	-8	nt	nt	1	nt
NC(=O)c1ncn([C@@H]2O[C@H](CNC(=O)[C@H](N)CSCc3ccccc3)[C@@H](O)[C@H]2O)n1	nt	1	nt	-3	3	nt
Cc1ccc(NC(=O)c2nc[nH]c2C(=O)Nc2ccccc2F)cc1	90*	5	nt	-12	6	nt
N#Cc1cc2c(=O)n3ccccc3nc2n(-c2ccccc2Cl)c1=O	154*	-14	3	-1	-10	2
COc1ccccc1NC(=O)CSc1nc(N)c(C#N)cc1C#N	7	-14	-1	nt	-8	15
CCOC(=O)/C=C1/SCC(=O)N1Cc1ccc(Br)cc1	-4	-35	nt	-7	0	nt
NC(=O)c1c(NC(=O)C2c3ccccc3Oc3ccccc32)sc2c1CCCCC2	9	4	-1	3	-48	50*
O=C1CCC(OCc2ccccc2)CCN1[C@H](CSc1ccccc1)Cc1ccccc1 (stereo partly specified)	nt	-17	nt	nt	-3	nt
CCOC(=O)c1ccccc1NC(=O)c1ccc2nccnc2c1	-5	-3	6	0	-2	54*
O=C(Nc1nccs1)c1cc(-c2ccco2)nc2ccccc12	-2	-31	1	4	-2	84*
Cc1cccc(C)c1NC(=O)C1(C)CN(S(C)(=O)=O)CC(=O)N1CCc1ccccc1F (stereo unspecified)	nt	nt	nt	nt	5	nt

Screening data: PubChem, several laboratories
